ChEMBL document CHEMBL4689842, “EUbOPEN Chemogenomics Library wave 1” (2021)

Test system: Fibroblast
Experiment: Multiplex assay against human fibroblast
Format: toxicity, cell-based
Summary of the method: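 On a CQ1 microscope at 37°C and 5% CO2, live cells were imaged after compound addition. They had been stained at seeding with Hoechst33342, BioTracker Green Microtubule Cytoskeleton Dye, MitoTracker Red and Annexin V Alexa Fluor 680. CellPathfinder machine-learning gating assigned cells to Hoechst high-intensity objects or normal cells, normal cells to healthy, pyknosed or fragmented nuclei, and pyknosed cells to mitotic or apoptotic. Tubulin, mitochondrial-mass and membrane-permeability phenotypes are per cents of healthy-nucleus cells.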

[1] = 12 h, 1 µM, compound concentration 1 uM, replicate 1
[2] = 12 h, 1 µM, compound concentration 1 uM, replicate 2
[3] = 12 h, 10 µM, compound concentration 10 uM, replicate 1
[4] = 12 h, 10 µM, compound concentration 10 uM, replicate 2
[5] = 24 h, 1 µM, compound concentration 1 uM, replicate 1
[6] = 24 h, 1 µM, compound concentration 1 uM, replicate 2
[7] = 24 h, 10 µM, compound concentration 10 uM, replicate 1
[8] = 24 h, 10 µM, compound concentration 10 uM, replicate 2
[9] = 48 h, 1 µM, compound concentration 1 uM, replicate 1
[10] = 48 h, 1 µM, compound concentration 1 uM, replicate 2
[11] = 48 h, 10 µM, compound concentration 10 uM, replicate 1
[12] = 48 h, 10 µM, compound concentration 10 uM, replicate 2

## O=c1cc(N2CCOCC2)oc2c(-c3cccc4c3sc3ccccc34)cccc12
[1]
  Population Apoptotic (%): 65%
  Population Fragmented Nuclei (%): 23%
  Population Healthy Nuclei (%): 44%
  Population Hoechst High Intensity Objects (%): 13%
  Population Membrane Permeable-Phenotype (%): 32%
  Population Mitochondria Different-Phenotype (%): 5%
  Population Mitotic Cells (%): 34%
  Population Normal (%): 86%
  Population Pyknosed Nuclei (%): 32%
  Population Tubulin-Different-Phenotype (%): 36%
  Total Cell Count: 136
[2]
  Population Apoptotic (%): 100%
  Population Fragmented Nuclei (%): 15%
  Population Healthy Nuclei (%): 77%
  Population Hoechst High Intensity Objects (%): 10%
  Population Membrane Permeable-Phenotype (%): 2%
  Population Mitochondria Different-Phenotype (%): 6%
  Population Mitotic Cells (%): 0%
  Population Normal (%): 90%
  Population Pyknosed Nuclei (%): 6%
  Population Tubulin-Different-Phenotype (%): 14%
  Total Cell Count: 79
[3]
  Population Apoptotic (%): 61%
  Population Fragmented Nuclei (%): 35%
  Population Healthy Nuclei (%): 28%
  Population Hoechst High Intensity Objects (%): 13%
  Population Membrane Permeable-Phenotype (%): 30%
  Population Mitochondria Different-Phenotype (%): 28%
  Population Mitotic Cells (%): 38%
  Population Normal (%): 86%
  Population Pyknosed Nuclei (%): 36%
  Population Tubulin-Different-Phenotype (%): 95%
  Total Cell Count: 171
[4]
  Population Apoptotic (%): 31%
  Population Fragmented Nuclei (%): 19%
  Population Healthy Nuclei (%): 45%
  Population Hoechst High Intensity Objects (%): 16%
  Population Membrane Permeable-Phenotype (%): 23%
  Population Mitochondria Different-Phenotype (%): 90%
  Population Mitotic Cells (%): 68%
  Population Normal (%): 83%
  Population Pyknosed Nuclei (%): 34%
  Total Cell Count: 70
[5]
  Population Apoptotic (%): 57%
  Population Fragmented Nuclei (%): 19%
  Population Healthy Nuclei (%): 60%
  Population Hoechst High Intensity Objects (%): 9%
  Population Membrane Permeable-Phenotype (%): 31%
  Population Mitochondria Different-Phenotype (%): 2%
  Population Mitotic Cells (%): 42%
  Population Normal (%): 90%
  Population Pyknosed Nuclei (%): 20%
  Population Tubulin-Different-Phenotype (%): 39%
  Total Cell Count: 151
[6]
  Population Apoptotic (%): 60%
  Population Fragmented Nuclei (%): 11%
  Population Healthy Nuclei (%): 82%
  Population Hoechst High Intensity Objects (%): 6%
  Population Membrane Permeable-Phenotype (%): 9%
  Population Mitochondria Different-Phenotype (%): 9%
  Population Mitotic Cells (%): 40%
  Population Normal (%): 93%
  Population Pyknosed Nuclei (%): 6%
  Population Tubulin-Different-Phenotype (%): 15%
  Total Cell Count: 86
[7]
  Population Apoptotic (%): 77%
  Population Fragmented Nuclei (%): 28%
  Population Healthy Nuclei (%): 45%
  Population Hoechst High Intensity Objects (%): 14%
  Population Membrane Permeable-Phenotype (%): 19%
  Population Mitochondria Different-Phenotype (%): 40%
  Population Mitotic Cells (%): 22%
  Population Normal (%): 85%
  Population Pyknosed Nuclei (%): 26%
  Population Tubulin-Different-Phenotype (%): 95%
  Total Cell Count: 160
[8]
  Population Apoptotic (%): 66%
  Population Fragmented Nuclei (%): 14%
  Population Healthy Nuclei (%): 21%
  Population Hoechst High Intensity Objects (%): 6%
  Population Membrane Permeable-Phenotype (%): 50%
  Population Mitochondria Different-Phenotype (%): 70%
  Population Mitotic Cells (%): 33%
  Population Normal (%): 94%
  Population Pyknosed Nuclei (%): 63%
  Population Tubulin-Different-Phenotype (%): 70%
  Total Cell Count: 86
[9]
  Population Apoptotic (%): 60%
  Population Fragmented Nuclei (%): 33%
  Population Healthy Nuclei (%): 56%
  Population Hoechst High Intensity Objects (%): 11%
  Population Membrane Permeable-Phenotype (%): 21%
  Population Mitochondria Different-Phenotype (%): 7%
  Population Mitotic Cells (%): 40%
  Population Normal (%): 88%
  Population Pyknosed Nuclei (%): 10%
  Population Tubulin-Different-Phenotype (%): 27%
  Total Cell Count: 167
[10]
  Population Apoptotic (%): 50%
  Population Fragmented Nuclei (%): 18%
  Population Healthy Nuclei (%): 76%
  Population Hoechst High Intensity Objects (%): 6%
  Population Membrane Permeable-Phenotype (%): 17%
  Population Mitochondria Different-Phenotype (%): 2%
  Population Mitotic Cells (%): 50%
  Population Normal (%): 93%
  Population Pyknosed Nuclei (%): 4%
  Population Tubulin-Different-Phenotype (%): 24%
  Total Cell Count: 97
[11]
  Population Apoptotic (%): 68%
  Population Fragmented Nuclei (%): 51%
  Population Healthy Nuclei (%): 23%
  Population Hoechst High Intensity Objects (%): 12%
  Population Membrane Permeable-Phenotype (%): 17%
  Population Mitochondria Different-Phenotype (%): 37%
  Population Mitotic Cells (%): 31%
  Population Normal (%): 87%
  Population Pyknosed Nuclei (%): 25%
  Population Tubulin-Different-Phenotype (%): 80%
  Total Cell Count: 173
[12]
  Population Apoptotic (%): 64%
  Population Fragmented Nuclei (%): 27%
  Population Healthy Nuclei (%): 55%
  Population Hoechst High Intensity Objects (%): 10%
  Population Membrane Permeable-Phenotype (%): 6%
  Population Mitochondria Different-Phenotype (%): 48%
  Population Mitotic Cells (%): 35%
  Population Normal (%): 90%
  Population Pyknosed Nuclei (%): 17%
  Population Tubulin-Different-Phenotype (%): 88%
  Total Cell Count: 90
